Source: PubChem BioAssay (several laboratories)
UCH37 DUB inh – inhibitors of human deubiquitinating enzyme UCH37; hit rate 0.33% among 330,000; Q9Y5K5; inhibition, % (concentration not given with the values); purified proteasome/UCH37, Ub-AMC cleavage fluorescence;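 active = mean inhibition over replicate wells above about 20%, limit read from the data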
Target sequence (Q9Y5K5 whole entry, looked up): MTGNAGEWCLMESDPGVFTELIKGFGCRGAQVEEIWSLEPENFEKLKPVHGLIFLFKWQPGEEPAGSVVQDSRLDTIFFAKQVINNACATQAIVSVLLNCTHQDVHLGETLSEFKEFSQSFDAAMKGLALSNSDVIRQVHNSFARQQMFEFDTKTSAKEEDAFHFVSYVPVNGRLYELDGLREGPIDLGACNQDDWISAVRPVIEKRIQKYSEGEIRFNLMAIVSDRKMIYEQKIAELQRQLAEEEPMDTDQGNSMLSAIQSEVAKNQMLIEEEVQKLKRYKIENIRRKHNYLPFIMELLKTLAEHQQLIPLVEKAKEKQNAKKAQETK
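Material: human UCH37 enzyme supplied as purified proteasome complex. Measure: % inhibition of Ub-AMC cleavage fluorescence. Medium: pH 7.4 Tris-HCl (50 mM) with ovalbumin, ATP-MgCl2, DTT. Times: 30 min preincubation with enzyme, 25 min cleavage at room temperature. Detection: AMC fluorescence intensity at 355/460 nm.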
APOBEC3A inh – inhibitors of human APOBEC3A DNA deaminase | recombinant A3A, FAM/TAMRA ssDNA deamination fluorescence | hit rate 0.41% among 330,000 | P31941 | inhibition, % at 20 µM;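 active = at least 40% inhibition at 20 µM here, with at most 30% in a related deaminase screen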
JMJD2C inh – inhibitors of human GASC-1 (JMJD2C) demethylase | GST-JMJD2C(1-420) H3K9me3 demethylation, DELFIA europium | Q9H3R0 | hit rate 0.069% among 330,000 | AID 2099 | inhibition, % at 2.35 µM;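 active = more than half of a compound's replicate wells show inhibition beyond 50%, single wells judged on their own value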;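 also: signal counts dimethyl H3K9 product captured on neutravidin plate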
A3G deaminase – blocks human APOBEC3G single-stranded DNA deamination. Q9HC16. recombinant A3G, ssDNA deamination FAM/TAMRA fluorescence. inhibition, % at 20 µM. hit rate 0.28% among 330,000. AID 493012;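 active = inhibition of at least 40% at 20 µM, with no more than 30% in the related APOBEC3A deaminase screen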
Hits are given with their value; n = inactive; x = no result given. A selection: hits, their analogues and other compounds. The true share with any hit is near 0.97%.

SMILES	UCH37 DUB inh	APOBEC3A inh	JMJD2C inh	A3G deaminase
OC(COc1ccc2ccccc2c1Br)Cn1cnc(-c2ccccc2)c1 (stereo not given)	n	n	61	n
Oc1cc2c(cc1O)[C@H]1c3ccc(O)c(O)c3OC[C@@]1(O)C2	x	n	n	59
COc1cccc(C=NNC(=O)c2ccc(N(C)S(=O)(=O)c3ccccc3)cc2)c1OC	n	x	x	x
O=C(Nc1nccs1)c1cccc(N2C(=O)C3C4C=CC(C4)C3C2=O)c1 (stereo not given)	29	n	n	n
C/C(C=NNC(=O)c1ccncc1)=C\c1ccco1	23	x	x	x
Cc1cccc(CN2CCC(Oc3ccc(C(=O)N4CCCC4)cc3)CC2)n1	n	n	65.7	n
Cc1ccc(C=NNC(=O)C2CC(=O)N(c3ccccc3)C2)s1 (stereo not given)	n	x	x	x
O=C(Cc1ccccc1)NC1(O)C(=O)c2ccccc2C1=O	x	n	n	n
CCN1CCN(S(=O)(=O)c2ccc(Cl)c(C(=O)N(C)Cc3cccs3)c2)CC1	n	n	n	n
CCCC(=O)Nc1nn(C)c2nc3cc(C)ccc3cc12	n	n	n	n
CC(=NNC(=O)c1nnn(-c2nonc2N)c1COc1ccccc1)c1ccccc1Cl	n	x	x	x
CC(O)CNc1nc2ccccc2n1CC(=O)NC12CC3CC(CC(C3)C1)C2 (stereo not given)	n	n	51.4	n
COC(=O)C1=C(C)N(CCc2cc(OC)c(OC)c(OC)c2)C(=O)N[C@H]1c1cccs1	n	n	56	n
COc1ccc(-[n+]2c(C)cc(/C=C3\Sc4ccccc4N3C)cc2C)cc1	23.7	n	n	n
O=C(NCc1cccs1)c1cccnc1C(=O)O	n	n	58.6	n
Cc1cc[n+](C2=C([O-])c3ccccc3C(=O)/C2=N\S(=O)(=O)c2cccs2)cc1C	n	n	n	n
COc1ccc(NC(=O)CCNS(=O)(=O)c2ccc(NC(C)=O)cc2)cc1Cl	n	n	n	n
C[C@H]1CN(CCc2ccccc2)C(=O)[C@@H]1CC(=O)NCc1ccccc1	n	n	61	n
CCN1/C(=C/C=C/c2sc3ccccc3[n+]2CC)Sc2ccccc21	n	n	n	n
C[C@H](CO)N1C[C@H](C)[C@@H](CN(C)C(=O)Nc2ccc3c(c2)OCO3)Oc2ccc(NC(=O)Cn3cnnn3)cc2C1=O	n	n	68	n
CCn1c(CNc2cccc(C(F)(F)F)c2)n[nH]c1=S	32	n	n	n
Cc1nn(-c2ccccc2)c(Cl)c1C=NNc1ccc(S(=O)(=O)Nc2ccccc2C(=O)O)cc1[N+](=O)[O-]	23	x	x	x
Cc1ccc(C=NNC(=O)C2COc3ccccc3O2)s1 (stereo not given)	n	x	x	x
CCc1ccc(S(=O)(=O)N=C2C=C(Sc3ncn[nH]3)C(=O)c3ccccc32)cc1	80	x	x	x
CC(=NO)c1ccco1	n	x	x	x
SMILES	UCH37 DUB inh	APOBEC3A inh	JMJD2C inh	A3G deaminase
O=[N+]([O-])c1cccc(S(=O)(=O)c2ccc(NCCO)c([N+](=O)[O-])c2)c1	32	n	n	n
c1cncc(-c2cn(C[C@H]3CC[C@@H]([C@@H]4CC[C@H](Cn5cc(-c6cccnc6)nn5)O4)O3)nn2)c1	25	n	n	n
COc1ccc(NC(=O)CN(C)C(=O)c2cc(-c3cccs3)nn2-c2ccccc2)cc1	n	n	n	n
NS(=O)(=O)c1ccc(CCNC(=O)CSc2ccccc2)cc1	n	n	51	n
O=C(NCC1CCCO1)C1CCN(S(=O)(=O)c2ccc(Br)cc2)CC1 (stereo not given)	n	n	n	n
Cc1ccc(Nc2ccc(C(N)=O)cc2[N+](=O)[O-])cc1C	26	n	n	n
O=C(Nc1ccccc1C(=O)Nc1ccccc1C(=O)O)c1ccccc1	n	n	n	n
COc1ccc(C2=NOC(Cn3nc(-c4ccccc4)cc3C(=O)NCc3ccccc3OC)C2)cc1 (stereo not given)	n	n	x	n
O=C1C2=C(c3ccccc31)[N+](=O)C1CCCCC1N2[O-] (stereo not given)	26.8	n	n	n
Cc1cc(O)c2c(c1O)C(=O)[C@]13C(=C2O)C(=O)[C@@H]2[C@@H](O)[C@H]1[C@@H]1[C@H](O)[C@H]3C(=O)C3=C(O)c4c(O)cc(C)c(O)c4C(=O)[C@]312	21	n	x	n
NC(=O)COc1cccc2cccnc12	n	n	74	n
COC(=O)Cc1ccc2sc(-c3ccccc3)nc2c1	n	n	n	n
Cc1noc(C)c1NC(=O)N(C)C[C@H]1Oc2ccc(NC(=O)Cn3cnnn3)cc2C(=O)N([C@H](C)CO)C[C@@H]1C	n	n	66	n
CCOC(=O)N1CCN(C(=O)c2ccc3c(=O)n4c(nc3c2)CCCCC4)CC1	29	n	n	n
O=C(Cn1nc(-c2ccc(Cl)cc2)ccc1=O)NCC1COCCO1 (stereo not given)	n	n	71.4	n
